Source: paper PMC9059734 (RSC Advances, 2019)
pEC50, pKd: −log10 of the molar value. Counter-ions that a name gives are not always drawn. Like-named read-outs stand apart in the source and are kept apart here. Each block holds one compound with its values, some of them ahead of it.

Assays:
mouse Elp2 protein = target: T1, mouse Elp2 protein (Mus musculus, UniProt Q91WG4); assay: SPRi affinity measurement of chip-immobilized library compounds to Elp2 protein; assay type: binding
T1 sequence (Q91WG4 1-831): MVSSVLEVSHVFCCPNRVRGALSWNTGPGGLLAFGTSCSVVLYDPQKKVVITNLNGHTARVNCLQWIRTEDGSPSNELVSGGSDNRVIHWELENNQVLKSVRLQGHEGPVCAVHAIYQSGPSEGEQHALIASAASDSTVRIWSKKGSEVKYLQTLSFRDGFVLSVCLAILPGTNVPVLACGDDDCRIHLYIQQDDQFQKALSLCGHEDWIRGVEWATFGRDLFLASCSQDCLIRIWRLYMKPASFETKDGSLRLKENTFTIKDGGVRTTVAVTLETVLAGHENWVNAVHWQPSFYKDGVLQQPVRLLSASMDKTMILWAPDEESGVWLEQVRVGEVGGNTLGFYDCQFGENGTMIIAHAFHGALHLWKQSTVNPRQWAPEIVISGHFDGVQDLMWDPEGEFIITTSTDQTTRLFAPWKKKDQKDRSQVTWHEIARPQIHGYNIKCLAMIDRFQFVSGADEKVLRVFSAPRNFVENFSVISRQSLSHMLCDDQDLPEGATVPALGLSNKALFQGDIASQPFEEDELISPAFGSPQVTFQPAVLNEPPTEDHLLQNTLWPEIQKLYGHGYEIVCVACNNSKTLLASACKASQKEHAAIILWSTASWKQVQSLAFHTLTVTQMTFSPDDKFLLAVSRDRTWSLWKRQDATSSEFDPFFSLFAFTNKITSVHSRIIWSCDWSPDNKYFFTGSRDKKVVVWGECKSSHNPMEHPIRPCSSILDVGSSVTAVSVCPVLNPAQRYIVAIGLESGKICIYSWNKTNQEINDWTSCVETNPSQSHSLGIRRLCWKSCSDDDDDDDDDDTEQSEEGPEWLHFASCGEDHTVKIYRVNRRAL

C2C12 cells [1] = assay: Q-PCR of osteogenic differentiation marker genes, ID model; assay type: cell-based, mouse; settings: C2C12, day 7, with TNF-α
Outline: (§1)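 On day 7 after day-0 treatment (5 ng mL−1 TNF-α ± test compound; C2C12 also with 100 ng mL−1 BMP-2), 2 × 10^5 cells harvested. Total RNA by TRIzol, column-purified and DNase-treated; 0.25 μg reverse transcribed. COL-I, ALP, OCN, BMP-2, RUNX-2 and OSX measured by real-time Q-PCR with gene-specific primers. Normalised to β-actin by ΔΔCt. Triplicate.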

MC3T3-E1 cells [2] = assay: ALP staining and activity, self-differentiation; assay type: cell-based; settings: Mus musculus, MC3T3-E1, read-out: EC50 based on ALP activity
Outline: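 MC3T3-E1 cells in DMEM with 10% FBS and 1% penicillin/streptomycin at 37 °C, 5% CO2; plated at 50% confluence, 24 h. No inducer. On day 0, given ddH2O solvent or 5 ng mL−1 TNF-α ± test compound at eleven levels (10 nM–800 μM). On day 7: kit ALP stain; ALP activity by OD 405 nm, per μg BCA total protein; EC50 from ALP activity. Mean ± SEM, triplicate.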

MC3T3-E1 cells [3] = assay: Q-PCR of osteogenic differentiation marker genes, SD model; assay type: cell-based, mouse; settings: MC3T3-E1, day 7, with TNF-α
Outline: as §1

C2C12 cells [4] = assay: Mineralization assessment by Alizarin Red S staining, ID model; assay type: cell-based, mouse; settings: C2C12, day 35, with TNF-α, vs negative control (p < 0.05)
C2C12 cells [5] = assay: ALP staining and activity, inflammatory differentiation; assay type: cell-based; settings: Mus musculus, C2C12, read-out: EC50 based on ALP activity
[6] = test system: B-Raf^V600E dependented tumor xenograft models; settings: orally dosed, without evidence of cytotoxicity; cited from earlier work
MC3T3-E1 cells [7] = assay: Mineralization assessment by Alizarin Red S staining, SD model; assay type: cell-based, mouse; settings: MC3T3-E1, day 35, with TNF-α, vs negative control (p < 0.05)
[8] = test system: melanoma cells bearing B-Raf^V600E; settings: cited from earlier work
[9] = SPRi, Elp2 200-3200 nM, 1:1 Langmuir binding

pEC50 (MC3T3-E1 cells [2]): 4.78
pEC50 (C2C12 cells [5]): 4.99
Compound: CCCS(=O)(=O)Nc1ccc(F)c(C(=O)c2c[nH]c3ncc(Cl)cc23)c1F [PLX-4720]
mRNA expression levels of COL-I, ALP, OCN, BMP-2, RUNX-2 and OSX (C2C12 cells [1]): elevated
mRNA expression levels of COL-I, ALP, OCN, BMP-2, RUNX-2 and OSX (MC3T3-E1 cells [3]): elevated
Mineralization, Alizarin Red S stained spots (C2C12 cells [4]): more stained spots compared with the negative control
tumor growth [6]: tumor growth delays
Mineralization, Alizarin Red S stained spots (MC3T3-E1 cells [7]): more stained spots compared with the negative control
ERK phosphorylation [8]: significantly inhibits

pKd (mouse Elp2 protein; [9]): 6.32
koff (mouse Elp2 protein; [9]): 2.59e-05 s⁻¹
kon (mouse Elp2 protein; [9]): 53.8 M⁻¹ s⁻¹
Compound: RK-33

pKd (mouse Elp2 protein): 5.60
koff (mouse Elp2 protein): 0.000462 s⁻¹
kon (mouse Elp2 protein): 182 M⁻¹ s⁻¹
Compound: Cn1nnc2c(C(N)=O)ncn2c1=O [Temozolomide]

The remaining lines, values behind:

Compound: CC(C)N(CCC(c1ccccc1)c1cc(CO)ccc1O)C(C)C (centres unmarked) [5-Hydroxymethyl tolterodine]
pKd (mouse Elp2 protein; [9]): 5.83
koff (mouse Elp2 protein; [9]): 0.0166 s⁻¹
kon (mouse Elp2 protein; [9]): 11300 M⁻¹ s⁻¹

Compound: CC(C)NCC(O)c1ccc(O)c(O)c1 (centres unmarked) [Isoprenaline hydrochloride]
pKd (mouse Elp2 protein): 5.34
koff (mouse Elp2 protein): 0.00454 s⁻¹
kon (mouse Elp2 protein): 987 M⁻¹ s⁻¹

Compound: CNC[C@H](O)c1ccc(O)c(O)c1 [Epinephrine bitartrate]
pKd (mouse Elp2 protein): 6.17
koff (mouse Elp2 protein): 0.000529 s⁻¹
kon (mouse Elp2 protein): 783 M⁻¹ s⁻¹

Compound: O=C1O[C@H](CO)[C@@H](O)[C@H](O)[C@H]1O [Gluconolactone]
pKd (mouse Elp2 protein): 4.51
koff (mouse Elp2 protein): 0.0819 s⁻¹
kon (mouse Elp2 protein): 2640 M⁻¹ s⁻¹
